Results on 23 sequences are retold here after the EternaBench riboswitch data.

What is called apparent Kd is the concentration giving half-maximal binding under the conditions of the assay.

Data set [1] concerns MS2 coat protein. The data set is described as follows: apparent Kd, MS2 coat protein; higher = weaker binding; RNA-MaP array. The gist of the method:
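Designed RNAs were transcribed on an Illumina sequencing chip from sequenced DNA templates. They were incubated at room temperature with fluorescently labeled MS2 coat protein at 1.5 nM to 3 μM, for 0.8–1.5 h at the lowest to 10–20 min at the highest concentrations, in Tris-HCl pH 7.5 buffer with KCl, MgCl2, BSA, DTT, tRNA and Tween20, with or without input ligand. Apparent Kd is the median of per-cluster binding-curve fits. Designs measured on fewer than 10 clusters were excluded.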

In data set [2] the test system is MS2 coat protein. Put plainly: apparent Kd, MS2 coat protein; higher = weaker binding; RNA-MaP array; FMN 200 µM where present. The gist of the method:
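The titrant was SNAP-549-labelled MS2 coat protein, run from 0.7 or 1.5 nM in doubling steps to 3 µM. It was applied to designs transcribed by stalled E. coli RNA polymerase on Illumina sequencing-chip clusters, without ligand first and then with constant ligand, in 100 mM Tris-HCl pH 7.5, 80 mM KCl, 4 mM MgCl2, BSA, DTT, yeast tRNA and Tween-20. The apparent Kd is the median of filtered per-cluster binding-curve fits, with green signal normalised to red-channel RNA signal and control-cluster median Fmax.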

Setting [3] is: designed as: OFF switch for flavin mononucleotide, no ligand.
Where [4] appears, read: ligand present: flavin mononucleotide, designed as: OFF switch for flavin mononucleotide.
[5] abbreviates: designed as: ON switch for flavin mononucleotide, no ligand.
The mark [6] stands for this setting: ligand present: flavin mononucleotide, designed as: ON switch for flavin mononucleotide.

In the case of “CACACCGAAGGAUAUACUACUGCUAUUUAGAGUGAGGGCGAACAUGAGGAUCACCCAUGUAGAAGGUCGAGAAA”, the entries for the “apparent Kd” value in the data set with MS2 coat protein [1] (setting [3]) and with MS2 coat protein [1] (setting [4]) were 0.0175 µM and 0.0206 µM, respectively.
For the sequence “CCACAGACAUGAGGAUCACCCAUGUAGUUGGGCGUGUCAUCUCAGGAUAUGGCAACGCUUAUGAGCCAGAAGGGAGAAGGUUAU”, the “apparent Kd” value in the data set on MS2 coat protein [1] (setting [3]) was found to be 0.0134 µM; in the data set on MS2 coat protein [1] (setting [4]), 0.0128 µM.
With “CGCGACUUCAGAGGAUAUGUGCGUGUCACAUGAGGAUCACCCAUGUAAGGUUACCUACGACCGGGACAGAAGGCUGACCCAAAA”, the “apparent Kd” value in the data set with MS2 coat protein [1] (setting [5]) came to 0.061 µM; in the data set with MS2 coat protein [1] (setting [6]), 0.0196 µM.
On the same counts, the results for “ACAUGAGGAUCACCCAUGUUGUCAUAGCAACUUUACAGGAGGAGAAGGCGAGGUUGGGCUGCCCUCGAGGAUAUCCGUAGAAAA” are 0.0104 µM and 0.00645 µM.
Turning to “UACGGUCAUAGAGGAUAUAGAUCGCGCAACGGUUUCGUGGCCCACAUGAGGAUCACCCAUGUUAUCUAGAAGGCUAUGAGUCGC”, the “apparent Kd” value in the data set with MS2 coat protein [1] (setting [3]) was determined as 0.00682 µM; with MS2 coat protein [1] (setting [4]) it was 0.0068 µM.
“AUUGAACAUGAGGAUCACCCAUGUGCGGGUGGUAUAGGAUAUGCAGGAUCCUAAGAGUAAGCAGAAGGAUACACCG”: the “apparent Kd” value came to 0.445 µM in the data set on MS2 coat protein [1] (setting [5]) and 0.0334 µM with MS2 coat protein [1] (setting [6]).
On to “AUCUUAGGUGAGAAGGUGGACACAUGAGGAUCACCCAUGUUGAUGGUCUUGUAGCGUUUGCAAGCCAAGGAUAUCAUCUACGGC”, for which the entries for the “apparent Kd” value in the data set on MS2 coat protein [1] (setting [5]) and in the data set with MS2 coat protein [1] (setting [6]) were 0.0274 µM and 0.0198 µM, respectively.
In the case of “AAUUCCUGUAAGAAGGGCGAUAUACAUGAGGAUCACCCAUGUCGUUGGAUUGAAGAAAAUCAGACGCAGGAUAUUAUUGGGAAC”, the “apparent Kd” value came out at 0.0943 µM with MS2 coat protein [1] (setting [5]) and 0.04 µM in the data set on MS2 coat protein [1] (setting [6]).
Consider “AACAGUACAGGAUAUACAUGAGGAUCACCCAUGUGAGACUUAAGUGGCGUACCACAAAGUAGAAGGGUACUGGA”, for which the “apparent Kd” value with MS2 coat protein [2] (setting [3]) amounted to 0.0947 µM; in the data set on MS2 coat protein [2] (setting [4]) it was 0.545 µM.
With “UGGUACUAGGGAGGAUAUGGGAGGAUACAUGAGGAUCACCCAUGUUUAAGAAUGCCGAGAGGCAACUAGAAGGCCCUAGUACCU”, the “apparent Kd” value amounted to 0.919 µM in the data set with MS2 coat protein [2] (setting [5]) and 0.0637 µM in the data set on MS2 coat protein [2] (setting [6]).
“UUAUAACAGUCAGGAUAUGUAACGUACAACGGCGCAGAAGGGACAUGAGGAUCACCCAUGUUAUGGUUCUGGUACUAUGACGUU”: the “apparent Kd” value with MS2 coat protein [2] (setting [3]) is 0.0132 µM; in the data set on MS2 coat protein [2] (setting [4]), 0.0149 µM.
As to “AGUGACUACGUAGGAUAUUAAUUCAUGGACUACAUGAGGAUCACCCAUGUUUAUUUAACAUCAGCUAAGAAGGACGUGGUCACA”, the “apparent Kd” value is 0.0166 µM in the data set on MS2 coat protein [2] (setting [5]) and 0.0085 µM with MS2 coat protein [2] (setting [6]).
With “UUUAAUUUAAUUAAGAUCACAUGAGGAUCACCCAUGUAAUUAUAGGAUAUCAGCUCGAAUAGAGCUGAGAAGGAUAAUUACAUA”, the results for the “apparent Kd” value with MS2 coat protein [2] (setting [3]) and with MS2 coat protein [2] (setting [4]) were 0.0895 µM and 0.0577 µM, respectively.
Take “GAAAACAUAGGAUAUACAUGAGGAUCACCCAUGUUAAAAUAAAGAAAGGGAGAAAUAAGUAGAAGGAUGAAAAA”: the “apparent Kd” value in the data set with MS2 coat protein [2] (setting [3]) was found to be 0.0338 µM; in the data set on MS2 coat protein [2] (setting [4]), 0.0342 µM.
The matching figures for “UAUGUCUUUGUGAGGAUAUACUUUGUUUGGUCGUAGUAGAAGGCACAUGAGGAUCACCCAUGUAGAUUUUUGGU”: 0.0232 µM and 0.0361 µM.
“UUGGUUGUCGUAGGAUAUGUAGGAUAUUCCUACAUGAGGAUCACCCAUGUUCGCAUGGAAGAAGGACAGAAGGACGAUGACCAG”: the “apparent Kd” value in the data set with MS2 coat protein [2] (setting [5]) came out at 1.24 µM; with MS2 coat protein [2] (setting [6]), 0.00967 µM.
As for “UUAGGUCGAAACAUGAGGAUCACCCAUGUGUUGUAAUUAACAUAGGAUAUGUUUAUACUUUUUGGGCAGAAGGAUGAUAUUGCU”, the “apparent Kd” value with MS2 coat protein [2] (setting [5]) worked out at 0.0173 µM; in the data set with MS2 coat protein [2] (setting [6]), 0.014 µM.
In the case of “GUAUCUUAUGAGAAGGCGAUCAUGAAACAUGAUCGAGGAUAUCAUGAAAACAUGAGGAUCACCCAUGUAUGGGUAUUAUGGUAC”, the “apparent Kd” value is 0.0635 µM in the data set with MS2 coat protein [2] (setting [5]) and 0.0437 µM in the data set with MS2 coat protein [2] (setting [6]).
The matching figures for “GGGUGGCGUAGAGGAUAUGUGGUACAUGAGGAUCACCCAUGUGCAUAUGAUGUUCGUGUGUCAUCAUAGAAGGCUACGUCGCUA”: 0.132 µM and 0.0629 µM.
In the case of “UGCGCCUGCGAGAAGGCACAGAUCCAGCUCUUGACAUGAGGAUCACCCAUGUGAGGAUAUCGCAGGCGCGAAUUGGGACAAUCU”, the entries for the “apparent Kd” value with MS2 coat protein [2] (setting [3]) and in the data set on MS2 coat protein [2] (setting [4]) were 0.0128 µM and 0.0741 µM, respectively.
As to “UGGCCCGCCGGAGGAUAUCUACUCUGUGGUGCACUGCGUUUGCAAUACAUGAGGAUCACCCAUGUAGAGAAGGCCGAGGGCACA”, the “apparent Kd” value in the data set on MS2 coat protein [2] (setting [4]) stood at 0.0669 µM.
In the case of “GGAUGACAAAGUCAUCCAAUUCGAACAUGAGGAUCACCCAUGUAGGAUAUGCUACACAAAGUGUAGCAGAAGGACAUGUGCCUU”, the “apparent Kd” value in the data set on MS2 coat protein [2] (setting [3]) amounted to 0.0307 µM; in the data set with MS2 coat protein [2] (setting [4]), 0.183 µM.
With “CUGGUGUGAGGAUAUCAAAGACCUCGGGAUAGUAGCGAGGAUGAGAAGGCACAUGAGGAUCACCCAUGUAACAA”, the entries for the “apparent Kd” value with MS2 coat protein [2] (setting [3]) and in the data set on MS2 coat protein [2] (setting [4]) were 0.0209 µM and 0.0338 µM, respectively.
